SMILES strings stand for the structures.

The results in this text go back to ChEMBL document CHEMBL1124974, “Orally potent human renin inhibitors derived from angiotensinogen transition state: design, synthesis, and mode of interaction” (J Med Chem, 1990).

The target of test [1] is T1, Renin (Homo sapiens, UniProt P00797).
T1 sequence (P00797 whole entry): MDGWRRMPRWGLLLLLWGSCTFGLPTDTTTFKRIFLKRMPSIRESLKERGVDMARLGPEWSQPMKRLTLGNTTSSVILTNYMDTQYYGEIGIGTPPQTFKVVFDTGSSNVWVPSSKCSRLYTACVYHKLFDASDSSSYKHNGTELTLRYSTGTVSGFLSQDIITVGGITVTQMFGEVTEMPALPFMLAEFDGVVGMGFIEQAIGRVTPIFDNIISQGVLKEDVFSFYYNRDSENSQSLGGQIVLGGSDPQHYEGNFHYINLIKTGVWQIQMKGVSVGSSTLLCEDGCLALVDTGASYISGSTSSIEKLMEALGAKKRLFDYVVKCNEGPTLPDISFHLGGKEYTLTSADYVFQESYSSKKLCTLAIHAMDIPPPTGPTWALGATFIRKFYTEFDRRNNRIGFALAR
The test is described as follows: Tested for inhibition of human plasma renin. The format is cell-free. Put shortly: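 Human plasma containing EDTA-2Na (14 mM) and neomycin sulfate (0.3%) mixed with 0.5 M phosphate buffer pH 7.0, Phe-Ala-Pro (20 mM aqueous stock) and inhibitor in DMSO; 60 min at 37 °C; angiotensin I generated quantified by radioimmunoassay.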

Test [2] addresses T1, Renin. The test can be described thus: Tested for inhibition of renin from human.
For test [3], the target named is T2, Angiotensin-converting enzyme (Oryctolagus cuniculus, UniProt P12822).
T2 sequence (P12822 whole entry): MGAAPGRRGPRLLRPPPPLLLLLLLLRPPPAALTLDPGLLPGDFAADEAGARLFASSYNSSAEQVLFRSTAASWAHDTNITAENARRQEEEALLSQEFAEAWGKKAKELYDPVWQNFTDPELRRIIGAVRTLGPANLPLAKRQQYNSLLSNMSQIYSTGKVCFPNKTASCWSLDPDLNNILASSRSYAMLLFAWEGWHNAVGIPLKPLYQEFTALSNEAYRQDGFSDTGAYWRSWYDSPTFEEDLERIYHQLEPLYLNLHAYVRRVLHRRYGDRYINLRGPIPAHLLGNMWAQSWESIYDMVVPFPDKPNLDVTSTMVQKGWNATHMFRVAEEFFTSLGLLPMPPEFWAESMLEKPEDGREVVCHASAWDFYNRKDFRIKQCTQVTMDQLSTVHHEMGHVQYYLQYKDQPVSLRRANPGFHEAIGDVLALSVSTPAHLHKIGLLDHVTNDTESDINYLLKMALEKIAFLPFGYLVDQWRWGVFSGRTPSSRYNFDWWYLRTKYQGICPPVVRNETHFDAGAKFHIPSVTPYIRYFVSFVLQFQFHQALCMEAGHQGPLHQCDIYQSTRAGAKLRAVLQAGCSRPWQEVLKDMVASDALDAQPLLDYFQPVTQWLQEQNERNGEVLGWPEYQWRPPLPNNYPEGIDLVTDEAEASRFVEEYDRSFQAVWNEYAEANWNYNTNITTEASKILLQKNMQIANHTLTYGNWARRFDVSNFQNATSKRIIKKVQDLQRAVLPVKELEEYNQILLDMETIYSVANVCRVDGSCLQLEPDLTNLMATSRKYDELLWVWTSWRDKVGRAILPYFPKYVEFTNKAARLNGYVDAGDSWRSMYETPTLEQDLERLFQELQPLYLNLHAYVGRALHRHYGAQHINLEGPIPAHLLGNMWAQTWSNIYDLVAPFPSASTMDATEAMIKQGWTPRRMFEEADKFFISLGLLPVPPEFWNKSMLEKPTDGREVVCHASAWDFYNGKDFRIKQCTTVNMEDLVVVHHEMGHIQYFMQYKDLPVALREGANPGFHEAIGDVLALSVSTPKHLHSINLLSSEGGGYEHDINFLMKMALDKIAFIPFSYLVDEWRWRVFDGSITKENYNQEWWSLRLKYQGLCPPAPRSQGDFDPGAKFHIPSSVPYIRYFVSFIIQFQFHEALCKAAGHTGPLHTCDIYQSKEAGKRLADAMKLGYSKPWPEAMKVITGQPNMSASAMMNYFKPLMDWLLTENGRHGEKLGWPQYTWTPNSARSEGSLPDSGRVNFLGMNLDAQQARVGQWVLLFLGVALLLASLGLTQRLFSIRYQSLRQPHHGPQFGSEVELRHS
The test can be described thus: Tested for inhibition of Angiotensin I converting enzyme from rabbit. The gist of the method: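 Inhibition measured at 37 °C with Hip-His-Leu substrate, pH 8.3.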

Test [4] has as its target Pepsin A (Sus scrofa, UniProt P00791). The test can be described thus: Tested for inhibition of pepsin from porcine. Put shortly:
(§1)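 Run at 37 °C with hemoglobin substrate at pH 3.2 for cathepsin D, casein substrate at pH 2.0 for pepsin.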

For test [5], the target named is T3, Cathepsin D (Bos taurus, UniProt P80209).
T3 sequence (P80209 whole entry): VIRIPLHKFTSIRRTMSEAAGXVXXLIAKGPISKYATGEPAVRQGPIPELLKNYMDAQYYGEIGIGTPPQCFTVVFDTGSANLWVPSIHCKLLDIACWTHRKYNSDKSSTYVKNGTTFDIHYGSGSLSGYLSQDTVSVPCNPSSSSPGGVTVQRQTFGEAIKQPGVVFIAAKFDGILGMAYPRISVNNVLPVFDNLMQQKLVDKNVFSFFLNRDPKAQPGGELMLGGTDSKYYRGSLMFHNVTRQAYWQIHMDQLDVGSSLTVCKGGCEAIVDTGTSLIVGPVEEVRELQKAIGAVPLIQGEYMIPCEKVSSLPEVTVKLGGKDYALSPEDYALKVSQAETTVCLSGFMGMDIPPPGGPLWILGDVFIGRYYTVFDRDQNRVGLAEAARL
The test is described as follows: Tested for inhibition of Cathepsin D from bovine. Put shortly:
as §1

Chain of Pepsin A (P00791 whole entry): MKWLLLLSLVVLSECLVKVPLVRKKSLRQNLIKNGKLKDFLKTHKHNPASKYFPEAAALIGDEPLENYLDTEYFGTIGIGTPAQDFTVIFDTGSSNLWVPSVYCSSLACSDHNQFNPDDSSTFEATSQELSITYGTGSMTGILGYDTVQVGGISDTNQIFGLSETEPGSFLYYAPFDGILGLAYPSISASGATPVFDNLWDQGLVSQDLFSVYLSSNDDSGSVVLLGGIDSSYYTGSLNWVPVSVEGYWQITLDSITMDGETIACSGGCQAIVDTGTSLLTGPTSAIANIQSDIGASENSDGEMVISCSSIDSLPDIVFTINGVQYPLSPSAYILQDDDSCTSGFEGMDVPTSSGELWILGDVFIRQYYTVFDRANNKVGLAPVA

As to `CC(C)OC(=O)[C@@H](O)[C@@H](CC1CCCCC1)NC(=O)[C@H](Cc1c[nH]cn1)NC(=O)[C@@H](CC(=O)N1CCOCC1)Cc1cccc2ccccc12`, the IC50 in test [1] turned out to be 4.2 µM; in test [2], 2.7 µM.
The like results for `CC(C)OC(=O)[C@H](O)[C@H](CC1CCCCC1)NC(=O)[C@@H](Cc1c[nH]cn1)NC(=O)[C@@H](CC(=O)N1CCOCC1)Cc1cccc2ccccc12` were, in that order, 2.3 µM and 2.5 µM.
The matching figures for `CC(C)OC(=O)[C@H](O)[C@H](CC1CCCCC1)NC(=O)[C@H](Cc1c[nH]cn1)NC(=O)[C@H](CC(=O)N1CCOCC1)Cc1cccc2ccccc12`: 1.5 µM and 4.2 µM.
For the compound `CC(C)CC(=O)N[C@H](C(=O)N[C@H](C(=O)N[C@@H](CC(C)C)[C@@H](O)CC(=O)N[C@@H](C)C(=O)N[C@@H](CC(C)C)[C@@H](O)CC(=O)O)C(C)C)C(C)C` [PEPSTATIN], the IC50 in test [3] was greater than 100 µM; in test [4], 0.018 µM.
`CC(C)OC(=O)[C@H](O)[C@H](CC1CCCCC1)NC(=O)[C@H](Cc1c[nH]cn1)NC(=O)[C@@H](CC(=O)N1CCOCC1)Cc1cccc2ccccc12`: the IC50 in test [3] was greater than 100 µM; in test [1] it was 0.0047 µM; in test [5], 80 µM; in test [4], greater than 100 µM; in test [2] it was 0.0024 µM.
Consider `CC(C)OC(=O)[C@H](O)[C@@H](CC1CCCCC1)NC(=O)[C@H](Cc1c[nH]cn1)NC(=O)[C@@H](CC(=O)N1CCOCC1)Cc1cccc2ccccc12`, for which the IC50 was 2.1 µM in test [1] and 3.5 µM in test [2].
The matching figures for `CC(C)OC(=O)C(O)[C@@H](Cc1ccccc1)NC(=O)[C@H](Cc1cnc[nH]1)NC(=O)[C@@H](CC(=O)N1CCOCC1)Cc1cccc2ccccc12` (some centres not stated): 0.27 µM and 0.11 µM.

As usually defined, the IC50 is the concentration that gives 50% inhibition.
